36 sequences from the EternaBench riboswitch data can be followed below.

The subject of this data set is MS2 coat protein. Description: apparent Kd, MS2 coat protein; higher = weaker binding; RNA-MaP array; FMN 200 µM where present. In outline: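 Stalled E. coli RNA polymerase transcribed the designs on Illumina sequencing-chip clusters. SNAP-549-labelled MS2 coat protein was titrated from 0.7 or 1.5 nM, doubling to 3 µM, without and then with constant ligand, in 100 mM Tris-HCl pH 7.5, 80 mM KCl, 4 mM MgCl2, BSA, DTT, yeast tRNA and Tween-20. Per-cluster binding curves were fitted to green signal normalised to red-channel RNA signal and control-cluster median Fmax. The apparent Kd is the median of the filtered fits.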

The mark [1] stands for this setting: designed as: OFF switch for flavin mononucleotide, no ligand.
The mark [2] stands for this setting: ligand present: flavin mononucleotide, designed as: OFF switch for flavin mononucleotide.
Setting [3] is: designed as: ON switch for flavin mononucleotide, no ligand.
The mark [4] stands for this setting: ligand present: flavin mononucleotide, designed as: ON switch for flavin mononucleotide.

Take “UAGAAUCGAGGAUAUACAUGAGGAUCACCCAUGUGUUGCCGCGUGAUGUGUUUGUCAGGUAGAAGGCGAUUAUA”: the “apparent Kd” value amounted to 64.4 nM under setting [1] and 266 nM under setting [2].

Turning to “CGCAAACAUGAGGAUCACCCAUGUGAGGAUAUGUGAGCACGAGAAAGAUAAAGUGAGCACAGAAGGCACAAGCG”, the “apparent Kd” value reads like this: under setting [1], 60.4 nM; under setting [2], 62.9 nM.

For “UGGAUGGUAUGAGGAUAUGCGCGUGAAACGCGCGCAGAAGGCAUGUCAAUAGACAUGAGGAUCACCCAUGUACUAUCCAUCCAA”, the “apparent Kd” value is, setting by setting: under setting [3], 114 nM; under setting [4], 9.65 nM.

On to “AAAGGCCGAGGAUAUACAUGAGGAUCACCCAUGUGGACUCUGCAGAAUUGAUACCUAGGUAGAAGGUGGACCGG”, for which the “apparent Kd” value under setting [1] came to 14.9 nM and the “apparent Kd” value under setting [2] is 15.2 nM.

On to “AAUUUACAGCUAGGAUAUACAUGAGGAUCACCCAUGUAAUCAUAUGAUGUUAUCAUUGUAUGAGUGUAGAAGGAGCAAAUAAGA”, for which the “apparent Kd” value is, setting by setting: under setting [1], 7.72 nM; under setting [2], 6.34 nM.

For the sequence “GCAGCACAAUAUUACAUGAGGAUCACCCAUGUCGAUUGUUAUGAGGAUAUGCAUCGUAUGAAGUUGCAGAAGGCAUUGUGCUGC”, the “apparent Kd” value is 9.4 nM under setting [3] and 6.09 nM under setting [4].

For the sequence “CAAUAAGACACAGGAUAUCCAGACAGGGAAGAUGGAGAAGGGUGAUCAGAAAAGACAUGAGGAUCACCCAUGUCUCGUGCGAUG”, the “apparent Kd” value is, setting by setting: under setting [3], 631 nM; under setting [4], 282 nM.

As to “CUCGGCGCACAGAAGGAUCGGUACAUGAGGAUCACCCAUGUAAGCAAAGAUAGGAUAUGUGGAGCUUACAGGGAAAUUGAACAA”, the “apparent Kd” value was found to be 74.6 nM under setting [3] and 10.8 nM under setting [4].

Turning to “AUCACCUCGUCAGGAUAUACGUCACUGCGUCAGCAGUGUGGUAAGAUCACAUGAGGAUCACCCAUGUAGAAGGGACGAGCUGAU”, the “apparent Kd” value was 14.7 nM under setting [1] and 268 nM under setting [2].

Take “UGUCGGAUCAGAGGAUAUUACAUGAGGAUCACCCAUGUAUGAACCAAUAGCUGGAAACAGCAAUGUAAGAAGGCUGCUCCGACA”: the “apparent Kd” value under setting [1] was determined as 11.4 nM and the “apparent Kd” value under setting [2] was 160 nM.

Turning to “UUGGACGUCGGAGGAUAUGUAGGAUAUUCCUACAUGAGGAUCACCCAUGUUGACAUGGAAGAAGGACAGAAGGACGAUGUCCAU”, the “apparent Kd” value was 352 nM under setting [3] and 4.83 nM under setting [4].

As to “UUGGACGUCGUAGGAUAUGUAGGAUUCUCCUACAUGAGGAUCACCCAUGUUGACAUGGAGGACGGACAGAAGGACGGUGUCCAU”, the “apparent Kd” value under setting [3] was determined as 14.1 nM and the “apparent Kd” value under setting [4] was 5.64 nM.

Turning to “ACGGUUGGGACAGGAUAUGUAACCGGGAUUCUAGUUUCGUCCGUGACAUGAGGAUCACCCAUGUUACAGAAGGGUUCUAAAUCG”, the “apparent Kd” value turned out to be 189 nM under setting [1] and 234 nM under setting [2].

As to “ACACCACAUGAGGAUCACCCAUGUAAAGCGUAGCAAGGAUAUGGGCACGGAUAAUUCCGAUCAGAAGGUGUAACGU”, the “apparent Kd” value under setting [3] amounted to 51.2 nM and the “apparent Kd” value under setting [4] was determined as 118 nM.

For the sequence “UUGGUUGUCGUAGGAUAUGGAGGAGAUUCCUACAUGAGGAUCACCCAUGUUCGCAUGGAAGAAGGCCAGAAGGACGAUGACCAU”, the “apparent Kd” value was determined as 80.5 nM under setting [3] and 62 nM under setting [4].

Turning to “GGGUGGCGUAGAGGAUAUGUGUUACAUGAGGAUCACCCAUGUGCAUAUGAUGUUCGUGUGUGUGCAUAGAAGGCUACGUCGCUA”, the “apparent Kd” value stood at 28.3 nM under setting [3] and 24.3 nM under setting [4].

On to “GGAUUUCCUGAGGAUAUUGCAUCACCCGAUUUAUAAGAAGGCAGAACAUGAGGAUCACCCAUGUGGGUCUCCGG”, for which the “apparent Kd” value reads like this: under setting [1], 18.9 nM; under setting [2], 23.1 nM.

Take “AUAGUGCGCGAGAAGGACGUACCACAUGAGGAUCACCCAUGUGUGGUACGUAGGAUAUUGCACAUGAGGAUCACCCAUGUGGAU”: the “apparent Kd” value is, setting by setting: under setting [3], 19.5 nM; under setting [4], 34.6 nM.

Take “AGCUAGUCAGGAUAUGCGAACAUGUCAAAAGACGUGAAGGGACAUGAGGAUCACCCAUGUAGAAGGGACUAGCA”: the “apparent Kd” value came to 31.8 nM under setting [1] and 35.9 nM under setting [2].

“AAUAUAAGAGCUGGCUCUAAAAGAACAUGAGGAUCACCCAUGUAGGAUAUCAGCACGAUAAGUGCUGAGAAGGACAACCAGCUC”: the “apparent Kd” value under setting [1] was 16.7 nM and the “apparent Kd” value under setting [2] amounted to 15.7 nM.

Regarding “AAGCUUGAUCCUCGUGUAUACAUGAGGAUCACCCAUGUGACGCAGGAUAUAGGCGUGUUAGUAGCCUAGAAGGGCGAGCAGCGA”, the “apparent Kd” value by setting is: under setting [1], 128 nM; under setting [2], 73.5 nM.

On to “CCAGAUUUCACAGGAUAUAUUGAUGACAUGAGGAUCACCCAUGUACCGGCAGUAGAAGGGUGAACGCACGUGACCACGUGCGUG”, for which the “apparent Kd” value reads like this: under setting [3], 54.1 nM; under setting [4], 14.9 nM.

Turning to “AACGCAUGUGGAGGAUAUGCAGUUAACAUAAGCGCAGAAGGCCACAUGAGGAUCACCCAUGUCCGGCAUUAGCCGAUGUUGAUC”, the “apparent Kd” value runs as follows: under setting [1], 509 nM; under setting [2], 114 nM.

For the sequence “GCUUUAUUGGUCAGGAUAUACAUUUGUUACUCUUUGUAGAAGGGACAUGAGGAUCACCCAUGUACAUUACAUUC”, the “apparent Kd” value is, setting by setting: under setting [1], 23.2 nM; under setting [2], 24.3 nM.

“UGUCCGGUCAUAGGAUAUGACAUGAGGAUCACCCAUGUCUGCUUGGCUUGACCGUUGAUCCAUUGUCAGAAGGGUGCCGUUACA”: the “apparent Kd” value was found to be 43.2 nM under setting [1] and 63.1 nM under setting [2].

For “AAUUCACAUGAGGAUCACCCAUGUCAGGAUAUGGUUUCACGUGUUUCGGUGCGUGAGGCCAGAAGGGACAGCUA”, the “apparent Kd” value is 58.4 nM under setting [1] and 87 nM under setting [2].

With “UCAUCAGCGGGCGGGUCGGUUGGACAUGAGGAUCACCCAUGUAGAAGGACCGGUGGACUCCGCCGGUAGGAUAUACAUUUGGUG”, the “apparent Kd” value runs as follows: under setting [1], 32.1 nM; under setting [2], 18.9 nM.

For the sequence “UCGACCAGCGCCGCUCGAACAUGAGGAUCACCCAUGUACUCCAGAAGGCCGCCCAAGUACGGAGUGGAGGAUAUGGAGGUUCUC”, the “apparent Kd” value under setting [3] came out at 39.5 nM and the “apparent Kd” value under setting [4] amounted to 25.4 nM.

With “UGGUACUUGGGAGGAUAUGGGAAGAUACAUGAGGAUCACCCAUGUUUAAGAAUGCCGAGAGGCAACUAGAAGGCCCUAGUACCU”, the “apparent Kd” value is, setting by setting: under setting [3], 493 nM; under setting [4], 20 nM.

As for “GGAAAGCGAGGAUAUACAUGAGGAUCACCCAUGUUAACAAACAAACAAACAAACAAAAGUAGAAGGCGCAAAAU”, the “apparent Kd” value reads like this: under setting [1], 37 nM; under setting [2], 36.5 nM.

For “ACAAGGCAUGUAGGAUAUCCAUUGCGUCGCGAUGGAGAAGGACAACACACAUGAGGAUCACCCAUGUGAUCACCCAUGUCGUGU”, the “apparent Kd” value by setting is: under setting [1], 356 nM; under setting [2], 418 nM.

Consider “AUUUCGUUAGCAGGAUAUGGACAGGCCUGUCCGUAUUGAGUCAGUAACAUGAGGAUCACCCAUGUCCAGAAGGGCUCGAAGUUA”, for which the “apparent Kd” value came out at 8.15 nM under setting [1] and 15.8 nM under setting [2].

Consider “AACAUGAGGAUCACCCAUGUCCCACCAGAAGGCUGGCGGUGGUGGUAAAGGCCACGACAAAUAACAGAGGAUAUGGUGAAUGCA”, for which the “apparent Kd” value came out at 84.6 nM under setting [3] and 18.8 nM under setting [4].

Consider “AUGAGUAAAGCAGGAUAUCUAUUGUCUCUGUAACAUGAGGAUCACCCAUGUAGAGAAGGGCUAAUUCUUACUCUUCGGAGUUGA”, for which the “apparent Kd” value stood at 10.5 nM under setting [1] and 10.1 nM under setting [2].

“GGCCCGGGAGGAUAUACAUGAGGAUCACCCAUGUGCGGGCCCGGGAUCCCGGGCCCGUGUAGAAGGCCCGGGCC”: the “apparent Kd” value by setting is: under setting [1], 13.4 nM; under setting [2], 16.5 nM.

Consider “CUGUCGAUAUCAGGAUAUCGUUUACAUACAUGAGGAUCACCCAUGUAGAUGAUCAGCCUAAUAUACGAGAAGGGAUAACGAUAG”, for which the “apparent Kd” value under setting [3] turned out to be 10.2 nM and the “apparent Kd” value under setting [4] was 9.04 nM.

One may read the apparent Kd as the concentration giving half-maximal binding under the conditions of the assay.
